ChEMBL document CHEMBL1641397, “Camphoratins A-J, potent cytotoxic and anti-inflammatory triterpenoids from the fruiting body of Taiwanofungus camphoratus” (J Nat Prod, 2010)

Columns and labels:
BV-2 [1] = test: Antiinflammatory activity in mouse BV2 cells assessed as inhibition of NOX-dependent ROS production up to 50 uM; format: functional, cell-based
KB [2] = test: Cytotoxicity against human KB cells after 3 days by sulforhodamine B assay; format: functional, cell-based
BV-2 [3] = test: Antiinflammatory activity in mouse BV2 cells assessed as inhibition of LPS-induced iNOS-dependent nitrite production after 24 hrs by Griess method; format: functional, cell-based
[4] = Antiinflammatory activity in human PMNC cells assessed as inhibition of fMLP-induced NOX-dependent ROS production up to 50 uM; format: functional, cell-based
[5] = Cytotoxicity against human KBVIN cells after 3 days by sulforhodamine B assay; format: functional, cell-based
Procedure, shortened: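 KB and vincristine-selected KB-VIN grown in RPMI-1640 with 25 mM HEPES and 10% FBS at 37 °C. KB-VIN challenged with 0.5 μg/mL vincristine every two weeks, drug withdrawn at least one day before use. Seeded at 5000 cells/well, compounds at 20 down to 0.16 μM for 3 days. TCA fixation, SRB stain, absorbance at 562 nm. EC50 interpolated, average of at least two independent determinations.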

KB [6] = test: Cytotoxicity against human KB cells at 20 uM after 3 days by sulforhodamine B assay; format: functional, cell-based
Procedure, shortened: (§1)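 KB or KB-VIN cells (KB-VIN held under intermittent 0.5 μg/mL vincristine, withdrawn at least one day before use). Seeded at 5000 cells/well and exposed to compound at 20 μM for 3 days. Cells fixed with TCA, stained with SRB, absorbance read at 562 nm. Value is % inhibition of growth versus untreated cells.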

[7] = Cytotoxicity against human KBVIN cells at 20 uM after 3 days by sulforhodamine B assay; format: functional; details: 72 h; procedure, shortened: as §1
[8] = Mus musculus, BV-2, read-out: IC50
[9] = Homo sapiens, KB, 72 h, read-out: EC50
[10] = Mus musculus, BV-2, 24 h, read-out: IC50
[11] = Homo sapiens, PMNC, read-out: IC50
[12] = Homo sapiens, KBVIN, 72 h, read-out: EC50

SMILES	EC50 (KB [2]; [9])	IC50 (BV-2 [3]; [10])	IC50 [4, 11]	EC50 [5, 12]	IC50 (BV-2 [1]; bv-2)	EC50 ([5]; kbvin)	further results
C=C(CC[C@@H](C)[C@H]1CC[C@H]2C3=C(C(=O)C[C@]12C)[C@@]1(C)CCC(=O)[C@@H](C)[C@@H]1CC3)C(C)C(=O)O (stereo not given in full) [ANTCIN A]	4.9 µM	4.1 µM	29.2 µM	10 µM	–	–	IC50 (BV-2 [1]; [8]): 45.9 µM
C=C(CC[C@@H](C)[C@H]1CC[C@H]2C3=C(C(=O)C[C@]12C)[C@@]1(C)CC[C@@H](O)[C@](C)(O)[C@@H]1C[C@@H]3O)C(C)C(=O)O (stereo not given in full) [ANTCIN K]	–	–	47.2 µM	–	Not Active	Not Active	EC50 (KB [2]; kb): Not Active; IC50 (BV-2 [3]; bv-2): Not Active
C=C(CC[C@@H](C)[C@H]1CC[C@H]2C3=C(C(=O)[C@H](O)[C@]12C)[C@@]1(C)CC[C@@H](O)[C@@H](C)[C@@H]1C[C@@H]3O)C(C)C(=O)O (stereo not given in full) [CAMPHORATIN A]	–	–	–	–	–	Not Active	EC50 (KB [6]; kb): Not Active
C=C(CC[C@@H](C)[C@H]1CC[C@H]2C3=C(C(=O)C[C@]12C)[C@@]1(C)CC[C@@H](O)[C@@H](C)[C@@H]1C[C@@H]3O)C(C)C(=O)O (stereo not given in full) [CAMPHORATIN B]	–	15.7 µM	32.1 µM	–	Not Active	Not Active	–
C=C(CC[C@@H](C)[C@H]1CC[C@H]2C3=C(C(=O)C[C@]12C)[C@@]1(C)CC[C@@H](O)[C@](C)(O)[C@@H]1CC3=O)C(C)C(=O)O (stereo not given in full) [CAMPHORATIN C]	0.3 µM	–	–	2.3 µM	–	–	–
C=C(CC[C@@H](C)[C@H]1CC[C@H]2C3=C(C(=O)C[C@]12C)[C@@]1(C)CCC(=O)[C@@H](C)[C@@H]1C[C@@H]3O)C(C)C(=O)O (stereo not given in full) [CAMPHORATIN D]	–	4.2 µM	22.6 µM	–	Not Active	Not Active	EC50 (KB [2]; kb): Not Active
C=C(CC[C@@H](C)[C@H]1CC[C@H]2C3=C(C(=O)C[C@]12C)[C@@]1(C)CC[C@@H](O)[C@@H](C)[C@@H]1CC3=O)C(C)C(=O)OC (stereo not given in full) [CAMPHORATIN E]	0.45 µM	–	–	2.7 µM	–	–	–
C=C(CC[C@@H](C)[C@H]1CC[C@H]2C3=C(C(=O)C[C@]12C)[C@@]1(C)CCC(=O)[C@@H](C)[C@@H]1C[C@@H]3O)C(C)C(=O)OC (stereo not given in full) [CAMPHORATIN F]	2 µM	2.5 µM	11.2 µM	2.9 µM	Not Active	–	–
C=C(CC[C@@H](C)[C@H]1CC[C@H]2C3=C(C(=O)C[C@]12C)[C@@]1(C)CCC(=O)[C@@H](C)[C@@H]1C[C@H]3O)C(C)C(=O)O (stereo not given in full) [CAMPHORATIN G]	15 µM	–	–	17.5 µM	–	–	–
C=C(CC[C@@H](C)[C@H]1CC[C@H]2C3=C(C(=O)C[C@]12C)[C@@]1(C)CCC(=O)[C@@H](C)[C@@H]1CC3)C(C)C [CAMPHORATIN H]	–	–	–	–	–	Not Active	EC50 (KB [2]; kb): Not Active
C[C@H](/C=C/[C@H](C)[C@H](C)CO)[C@H]1CC[C@H]2C3=CC[C@H]4CC(=O)CC[C@]4(C)[C@H]3CC[C@]12C [CAMPHORATIN I]	–	12.7 µM	17.5 µM	–	Not Active	Not Active	EC50 (KB [2]; kb): Not Active
C=C(CC[C@@H](C)[C@H]1CC[C@@H]2C3=C(C(=O)C[C@@]21C)[C@@]1(C)CCC(=O)[C@@H](C)[C@@H]1CC3)C(C)C(=O)OC (stereo not given in full) [CAMPHORATIN J]	–	1.6 µM	15.8 µM	–	Not Active	Not Active	EC50 (KB [2]; kb): Not Active
c1ccc2c(c1)[I+]c1ccccc1-2 [DIPHENYLENEIODONIUM]	–	–	–	–	–	–	IC50 (BV-2 [1]; [8]): 0.4 µM
CC(C)[C@@H](C)/C=C/[C@@H](C)[C@H]1CC[C@@H]2[C@]1(C)CC[C@H]1[C@]23C=C[C@]2(C[C@@H](O)CC[C@]12C)OO3 [ERGOSTEROL PEROXIDE]	–	6.3 µM	20.3 µM	–	Not Active	–	–
CC(C)[C@@H](C)/C=C/[C@@H](C)[C@H]1CC[C@H]2C3=CC=C4C[C@@H](O)CC[C@]4(C)[C@H]3CC[C@]12C [ERGOSTEROL]	–	30.6 µM	27.9 µM	–	Not Active	–	–
COc1cc([C@@H]2c3cc4c(cc3[C@@H](O[C@@H]3O[C@@H]5CO[C@@H](C)O[C@H]5[C@H](O)[C@H]3O)[C@H]3COC(=O)[C@H]23)OCO4)cc(OC)c1O [ETOPOSIDE]	4.5 µM	–	–	> 36 µM	–	–	–
C=C(CC[C@@H](C)[C@H]1CC[C@H]2C3=C(C[C@H](O)[C@]12C)[C@@]1(C)CC[C@@H](O)[C@@H](C)[C@@H]1CC3=O)C(C)C(=O)OC (stereo not given in full) [METHYL ANTCINATE H]	–	2.5 µM	18.1 µM	–	–	Not Active	IC50 (BV-2 [1]; [8]): 16 µM; EC50 (KB [2]; kb): Not Active
C=C(CC[C@@H](C)[C@H]1CC[C@H]2C3=C(C(=O)C[C@]12C)[C@@]1(C)CCC(=O)[C@@H](C)[C@@H]1CC3=O)C(C)C(=O)OC (stereo not given in full) [ZHANKUIC ACID A METHYL ESTER]	> 20 µM	0.6 µM	8.4 µM	> 20 µM	Not Active	–	inhibition at 20 µM (KB [6]; Homo sapiens, KB, 72 h): 21%; inhibition at 20 µM [7]: 25%
C=C(CC[C@@H](C)[C@H]1CC[C@H]2C3=C(C(=O)C[C@]12C)[C@@]1(C)CCC(=O)[C@@H](C)[C@@H]1CC3=O)C(C)C(=O)O (stereo not given in full) [ZHANKUIC ACID A]	3 µM	3.6 µM	22.1 µM	6.2 µM	Not Active	–	–
C=C(CC[C@@H](C)[C@H]1CC[C@H]2C3=C(C(=O)C[C@]12C)[C@@]1(C)CC[C@@H](O)[C@@H](C)[C@@H]1CC3=O)C(C)C(=O)O (stereo not given in full) [ZHANKUIC ACID B]	7.3 µM	9.6 µM	–	8.5 µM	Not Active	–	IC50 ([4]; pmnc): Not Active
C=C(CC[C@@H](C)[C@H]1CC[C@H]2C3=C(C(=O)[C@H](O)[C@]12C)[C@@]1(C)CC[C@@H](O)[C@@H](C)[C@@H]1CC3=O)C(C)C(=O)O (stereo not given in full) [ZHANKUIC ACID C]	15.5 µM	16.2 µM	–	6.4 µM	–	–	IC50 (BV-2 [1]; [8]): 40.3 µM; IC50 ([4]; pmnc): Not Active
